Activity calls are given as the source filed them. The rule behind the calls is not given here.
Columns and labels:
[1] = system: Mus musculus; assay: Anticonvulsant activity in mouse assessed as protection against subcutaneous pentylenetetrazole-induced seizures at 30 mg/kg, ip after 0.5 hrs; format: functional, organism-based; set-up: dose 30 mg/kg
[2] = Octanol-phosphate buffer partition coefficient, log P of the compound; format: physicochemical
Outline: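 Octanol and phosphate buffer partition run at room temperature (29 °C). After separation, the phases are membrane-filtered and drug in the aqueous phase is measured by UV. PC = (Ct − Ca)/Ca, where Ct is total drug concentration and Ca is aqueous-phase concentration.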

[3] = system: Mus musculus; assay: Neurotoxicity in mouse assessed as minimum motor impairment at 30 mg/kg, ip after 4 hrs by rotarod test; format: toxicity, organism-based; set-up: dose 30 mg/kg, route intraperitoneal; details: in vivo
Outline: (§1)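 Rotorod test for minimal motor impairment in mice given 30, 100 or 300 mg/kg i.p. at 0.01 mL/g, using sets of one, three and one animals, at 0.5 h and 4.0 h. Animals are observed at each dose and time. Score is N/F, the number showing toxicity over the number tested.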

[4] = system: Mus musculus; assay: Anticonvulsant activity in mouse assessed as protection against subcutaneous pentylenetetrazole-induced seizures at 300 mg/kg, ip after 4 hrs; format: functional, organism-based; set-up: dose 300 mg/kg
[5] = system: Mus musculus; assay: Anticonvulsant activity in mouse assessed as protection against subcutaneous pentylenetetrazole-induced seizures at 100 mg/kg, ip after 0.5 hrs; format: functional, organism-based; set-up: dose 100 mg/kg
[6] = system: Mus musculus; assay: Anticonvulsant activity in mouse assessed as protection against subcutaneous pentylenetetrazole-induced seizures at 30 mg/kg, ip after 4 hrs; format: functional, organism-based; set-up: dose 30 mg/kg
[7] = system: Mus musculus; assay: Neurotoxicity in mouse assessed as minimum motor impairment at 100 mg/kg, ip after 4 hrs by rotarod test; format: toxicity, organism-based; set-up: dose 100 mg/kg, route intraperitoneal; details: in vivo; outline: as §1
[8] = system: Mus musculus; assay: Anticonvulsant activity in mouse assessed as protection against subcutaneous pentylenetetrazole-induced seizures at 300 mg/kg, ip after 0.5 hrs; format: functional, organism-based; set-up: dose 300 mg/kg
[9] = system: Mus musculus; assay: Neurotoxicity in mouse assessed as minimum motor impairment at 300 mg/kg, ip after 4 hrs by rotarod test; format: toxicity, organism-based; set-up: dose 300 mg/kg, route intraperitoneal; details: in vivo; outline: as §1
[10] = system: Mus musculus; assay: Neurotoxicity in mouse assessed as minimum motor impairment at 100 mg/kg, ip after 0.5 hrs by rotarod test; format: toxicity, organism-based; set-up: dose 100 mg/kg, route intraperitoneal; details: in vivo; outline: as §1
[11] = system: Mus musculus; assay: Anticonvulsant activity in mouse assessed as protection against maximal electroshock-induced seizures at 300 mg/kg, ip after 4 hrs; format: functional, organism-based; set-up: dose 300 mg/kg
Outline: (§2)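 Mouse Test 1: i.p. dosing at 0.01 mL/g. Sets of one, three and one animals receive 30, 100 and 300 mg/kg respectively, each tested at 0.5 h and 4.0 h. Score is N/F, the number of animals protected over the number tested. Screening performed by NINDS following the ADD program protocol.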

[12] = system: Mus musculus; assay: Neurotoxicity in mouse assessed as minimum motor impairment at 30 mg/kg, ip after 0.5 hrs by rotarod test; format: toxicity, organism-based; set-up: dose 30 mg/kg, route intraperitoneal; details: in vivo; outline: as §1
[13] = system: Mus musculus; assay: Anticonvulsant activity in mouse assessed as protection against maximal electroshock-induced seizures at 300 mg/kg, ip after 0.5 hrs; format: functional, organism-based; set-up: dose 300 mg/kg; outline: as §2
[14] = system: Mus musculus; assay: Anticonvulsant activity in mouse assessed as protection against maximal electroshock-induced seizures at 100 mg/kg, ip after 0.5 hrs; format: functional, organism-based; set-up: dose 100 mg/kg; outline: as §2
[15] = system: Mus musculus; assay: Anticonvulsant activity in mouse assessed as protection against maximal electroshock-induced seizures at 30 mg/kg, ip after 0.5 hrs; format: functional, organism-based; set-up: dose 30 mg/kg; outline: as §2
[16] = system: Mus musculus; assay: Neurotoxicity in mouse assessed as minimum motor impairment at 300 mg/kg, ip after 0.5 hrs by rotarod test; format: toxicity, organism-based; set-up: dose 300 mg/kg, route intraperitoneal; details: in vivo; outline: as §1
[17] = system: Mus musculus; assay: Anticonvulsant activity in mouse assessed as protection against maximal electroshock-induced seizures at 100 mg/kg, ip after 4 hrs; format: functional, organism-based; set-up: dose 100 mg/kg; outline: as §2
[18] = system: Mus musculus; assay: Anticonvulsant activity in mouse assessed as protection against subcutaneous pentylenetetrazole-induced seizures at 100 mg/kg, ip after 4 hrs; format: functional, organism-based; set-up: dose 100 mg/kg
[19] = system: Mus musculus; assay: Anticonvulsant activity in mouse assessed as protection against maximal electroshock-induced seizures at 30 mg/kg, ip after 4 hrs; format: functional, organism-based; set-up: dose 30 mg/kg; outline: as §2

## COc1cccc(NC(=S)NC(=O)Nc2ccc3c(c2)C(=O)C(=O)N3Cc2ccccc2Cl)c1
[1]
  Activity: inactive
[2]
  logP: 3.19
[3]
  Activity: Non-toxic
[4]
  Activity: inactive
[5]
  Activity: inactive
[6]
  Activity: inactive
[7]
  Activity: Non-toxic
[8]
  Activity: inactive
[9]
  Activity: Non-toxic
[10]
  Activity: Non-toxic
[11]
  Activity: inactive
[12]
  Activity: Non-toxic
[13]
  Activity: inactive
[14]
  Activity: inactive
[15]
  Activity: inactive
[16]
  Activity: Non-toxic
[17]
  Activity: inactive
[18]
  Activity: inactive
[19]
  Activity: inactive

## O=C(NC(=S)Nc1ccccc1Cl)Nc1ccc2c(c1)C(=O)C(=O)N2Cc1ccccc1
[1]
  Activity: inactive
[2]
  logP: 3.01
[3]
  Activity: Non-toxic
[4]
  Activity: inactive
[5]
  Activity: inactive
[6]
  Activity: inactive
[7]
  Activity: Non-toxic
[8]
  Activity: inactive
[9]
  Activity: Non-toxic
[10]
  Activity: Non-toxic
[11]
  Activity: inactive
[12]
  Activity: Non-toxic
[13]
  Activity: inactive
[14]
  Activity: inactive
[15]
  Activity: inactive
[16]
  Activity: Non-toxic
[17]
  Activity: inactive
[18]
  Activity: inactive
[19]
  Activity: inactive

## COc1ccc(NC(=S)NC(=O)Nc2ccc3c(c2)C(=O)C(=O)N3Cc2ccccc2Cl)cc1
[1]
  Activity: inactive
[2]
  logP: 3.24
[3]
  Activity: Non-toxic
[4]
  Activity: inactive
[5]
  Activity: inactive
[6]
  Activity: inactive
[7]
  Activity: Non-toxic
[8]
  Activity: inactive
[9]
  Activity: Non-toxic
[10]
  Activity: Non-toxic
[11]
  Activity: inactive
[12]
  Activity: Non-toxic
[13]
  Activity: inactive
[14]
  Activity: inactive
[15]
  Activity: inactive
[16]
  Activity: Non-toxic
[17]
  Activity: inactive
[18]
  Activity: inactive
[19]
  Activity: inactive

## O=C(NC(=S)Nc1ccccc1)Nc1ccc2c(c1)C(=O)C(=O)N2Cc1ccccc1
[1]
  Activity: inactive
[2]
  logP: 2.48
[3]
  Activity: Non-toxic
[4]
  Activity: inactive
[5]
  Activity: inactive
[6]
  Activity: inactive
[7]
  Activity: Non-toxic
[8]
  Activity: inactive
[9]
  Activity: Non-toxic
[10]
  Activity: Non-toxic
[11]
  Activity: inactive
[12]
  Activity: Non-toxic
[13]
  Activity: inactive
[14]
  Activity: inactive
[15]
  Activity: inactive
[16]
  Activity: Non-toxic
[17]
  Activity: inactive
[18]
  Activity: inactive
[19]
  Activity: inactive

## COc1ccccc1NC(=S)NC(=O)Nc1ccc2c(c1)C(=O)C(=O)N2Cc1ccccc1
[1]
  Activity: inactive
[2]
  logP: 2.38
[3]
  Activity: Non-toxic
[4]
  Activity: inactive
[5]
  Activity: inactive
[6]
  Activity: inactive
[7]
  Activity: Non-toxic
[8]
  Activity: inactive
[9]
  Activity: Non-toxic
[10]
  Activity: Non-toxic
[11]
  Activity: Active
[12]
  Activity: Non-toxic
[13]
  Activity: Active
[14]
  Activity: inactive
[15]
  Activity: inactive
[16]
  Activity: Non-toxic
[17]
  Activity: inactive
[18]
  Activity: inactive
[19]
  Activity: inactive

## Cc1cccc(NC(=S)NC(=O)Nc2ccc3c(c2)C(=O)C(=O)N3Cc2ccccc2)c1
[1]
  Activity: inactive
[2]
  logP: 2.92
[3]
  Activity: Non-toxic
[4]
  Activity: inactive
[5]
  Activity: inactive
[6]
  Activity: inactive
[7]
  Activity: Non-toxic
[8]
  Activity: inactive
[9]
  Activity: Non-toxic
[10]
  Activity: Non-toxic
[11]
  Activity: inactive
[12]
  Activity: Non-toxic
[13]
  Activity: inactive
[14]
  Activity: inactive
[15]
  Activity: inactive
[16]
  Activity: Non-toxic
[17]
  Activity: inactive
[18]
  Activity: inactive
[19]
  Activity: inactive

## Cc1cccc(NC(=S)NC(=O)Nc2ccc3c(c2)C(=O)C(=O)N3Cc2ccccc2Cl)c1
[1]
  Activity: inactive
[2]
  logP: 3.72
[3]
  Activity: Non-toxic
[4]
  Activity: Active
[5]
  Activity: inactive
[6]
  Activity: inactive
[7]
  Activity: Non-toxic
[8]
  Activity: inactive
[9]
  Activity: Non-toxic
[10]
  Activity: Non-toxic
[11]
  Activity: Active
[12]
  Activity: Non-toxic
[13]
  Activity: inactive
[14]
  Activity: inactive
[15]
  Activity: inactive
[16]
  Activity: Non-toxic
[17]
  Activity: inactive
[18]
  Activity: inactive
[19]
  Activity: inactive

## Cc1ccc(NC(=S)NC(=O)Nc2ccc3c(c2)C(=O)C(=O)N3Cc2ccccc2)cc1
[1]
  Activity: inactive
[2]
  logP: 2.96
[3]
  Activity: Non-toxic
[4]
  Activity: inactive
[5]
  Activity: inactive
[6]
  Activity: inactive
[7]
  Activity: Non-toxic
[8]
  Activity: inactive
[9]
  Activity: Non-toxic
[10]
  Activity: Non-toxic
[11]
  Activity: inactive
[12]
  Activity: Non-toxic
[13]
  Activity: inactive
[14]
  Activity: inactive
[15]
  Activity: inactive
[16]
  Activity: Non-toxic
[17]
  Activity: inactive
[18]
  Activity: inactive
[19]
  Activity: inactive

## COc1cccc(NC(=S)NC(=O)Nc2ccc3c(c2)C(=O)C(=O)N3Cc2ccccc2)c1
[1]
  Activity: inactive
[2]
  logP: 2.4
[3]
  Activity: Non-toxic
[4]
  Activity: inactive
[5]
  Activity: inactive
[6]
  Activity: inactive
[7]
  Activity: Non-toxic
[8]
  Activity: inactive
[9]
  Activity: Non-toxic
[10]
  Activity: Non-toxic
[11]
  Activity: inactive
[12]
  Activity: Non-toxic
[13]
  Activity: inactive
[14]
  Activity: inactive
[15]
  Activity: inactive
[16]
  Activity: Non-toxic
[17]
  Activity: inactive
[18]
  Activity: inactive
[19]
  Activity: inactive

## Cc1ccccc1NC(=S)NC(=O)Nc1ccc2c(c1)C(=O)C(=O)N2Cc1ccccc1Cl
[1]
  Activity: inactive
[2]
  logP: 3.7
[3]
  Activity: Non-toxic
[4]
  Activity: Active
[5]
  Activity: inactive
[6]
  Activity: inactive
[7]
  Activity: Non-toxic
[8]
  Activity: inactive
[9]
  Activity: Non-toxic
[10]
  Activity: Non-toxic
[11]
  Activity: Active
[12]
  Activity: Non-toxic
[13]
  Activity: inactive
[14]
  Activity: inactive
[15]
  Activity: inactive
[16]
  Activity: Non-toxic
[17]
  Activity: inactive
[18]
  Activity: inactive
[19]
  Activity: inactive

## COc1ccccc1NC(=S)NC(=O)Nc1ccc2c(c1)C(=O)C(=O)N2Cc1ccccc1Cl
[1]
  Activity: inactive
[2]
  logP: 3.18
[3]
  Activity: Non-toxic
[4]
  Activity: inactive
[5]
  Activity: inactive
[6]
  Activity: inactive
[7]
  Activity: Non-toxic
[8]
  Activity: inactive
[9]
  Activity: Non-toxic
[10]
  Activity: Non-toxic
[11]
  Activity: inactive
[12]
  Activity: Non-toxic
[13]
  Activity: inactive
[14]
  Activity: inactive
[15]
  Activity: inactive
[16]
  Activity: Non-toxic
[17]
  Activity: inactive
[18]
  Activity: inactive
[19]
  Activity: inactive
